The source made the active and inactive calls. The rule behind the calls is not given here.
Experiments:
[1] = target: Epidermal growth factor receptor (Homo sapiens, UniProt P00533, DEL747/DEL747-750); assay: Inhibition of N-terminal GST-tagged human EGFR del 747-750 mutant cytoplasmic domain expressed in baculovirus expression system using FAM-labeled peptide as substrate after 10 mins by mobility shift assay
NCI-H1975 [2] = assay: Antiproliferative activity against human NCI-H1975 cells after 72 hrs by MTT assay; type: functional, cell-based; conditions: NCI-H1975, 72 h
In short: (§1)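 Cells seeded at 3000/well in growth medium with 10% FBS and left overnight. Treated in triplicate for 72 h at nine concentrations (0.458 to 30,000 nM), with DMSO-only controls. MTT (5 mg/mL) added for the last 4 h, formazan dissolved in DMSO, absorbance read at 490 nm. IC50 from non-linear sigmoidal dose-response fit.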

A-431 [3] = assay: Antiproliferative activity against human A431 cells after 72 hrs by MTT assay; type: functional, cell-based; conditions: A-431, 72 h; in short: as §1
HCC827 [4] = assay: Antiproliferative activity against human HCC827 cells after 72 hrs by MTT assay; type: functional, cell-based; conditions: HCC827, 72 h; in short: as §1
PC-9 = assay: Antiproliferative activity against human PC9 cells after 72 hrs by MTT assay; type: functional, cell-based; conditions: PC-9, 72 h; in short: as §1
[5] = target: Fibroblast growth factor receptor 1 (Homo sapiens) (UniProt P11362); assay: Inhibition of N-terminal GST-tagged human FGFR1 cytoplasmic domain (398 to 822 residues) expressed in baculovirus expression system at […] using FAM-labeled peptide as substrate after 10 mins by mobility shift assay relative to control
In short: (§2)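 Caliper mobility-shift kinase assay. Kinase in kinase base buffer was preincubated with compound for 10 min at room temperature. FAM-labelled peptide and ATP at Km were then added, and the reaction ran at 28 °C until quenched with buffer. Screening concentration was 1 µM. Percent inhibition = (max − conversion)/(max − min) × 100, with DMSO as max and a low control as min.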

[6] = target: Epidermal growth factor receptor (Homo sapiens, UniProt P00533); assay: Inhibition of N-terminal GST-tagged wild type human EGFR cytoplasmic domain (669 to 1210 residues) expressed in baculovirus expression system using FAM-labeled peptide as substrate after 10 mins by mobility shift assay
NCI-H3255 [7] = assay: Antiproliferative activity against human H3255 cells after 72 hrs by MTT assay; type: functional, cell-based; conditions: NCI-H3255, 72 h; in short: as §1
BEAS-2B = assay: Cytotoxicity against human BEAS2B cells after 72 hrs by MTT assay; type: cell-based; in short: as §1
[8] = target: Vascular endothelial growth factor receptor 2 (Homo sapiens) (UniProt P35968); assay: Inhibition of N-terminal GST-tagged human KDR cytoplasmic domain (790 to 1356 residues) expressed in baculovirus expression system at […] using FAM-labeled peptide as substrate after 10 mins by mobility shift assay relative to control; in short: as §2
NCI-H1975 [9] = assay: Induction of apoptosis in human NCI-H1975 cells assessed as viable cells at 1000 nM after 48 hrs by Annexin V-FITC/PI staining based flow cytometry (reference value: 93.7%); type: functional; conditions: NCI-H1975, 48 h, read-out: Activity
NCI-H3255 [10] = assay: Induction of apoptosis in human H3255 cells assessed as viable cells at 1000 nM after 48 hrs by Annexin V-FITC/PI staining based flow cytometry (reference value: 87.9%); type: functional; conditions: NCI-H3255, 48 h, read-out: Activity
HCC827 [11] = assay: Induction of apoptosis in human HCC827 cells assessed as viable cells at 1000 nM after 48 hrs by Annexin V-FITC/PI staining based flow cytometry (reference value: 94.6%); type: functional; conditions: HCC827, 48 h, read-out: Activity
NCI-H3255 [12] = assay: Induction of apoptosis in human H3255 cells assessed as necrotic cells at 1000 nM after 48 hrs by Annexin V-FITC/PI staining based flow cytometry (reference value: 7.06%); type: functional
HCC827 [13] = assay: Induction of apoptosis in human HCC827 cells assessed as early apoptotic cells at 1000 nM after 48 hrs by Annexin V-FITC/PI staining based flow cytometry (reference value: 2.83%); type: functional
NCI-H3255 [14] = assay: Induction of apoptosis in human H3255 cells assessed as late apoptotic cells at 1000 nM after 48 hrs by Annexin V-FITC/PI staining based flow cytometry (reference value: 1.77%); type: functional
NCI-H1975 [15] = assay: Induction of apoptosis in human NCI-H1975 cells assessed as necrotic cells at 1000 nM after 48 hrs by Annexin V-FITC/PI staining based flow cytometry (reference value: 2.31%); type: functional
A-431 [16] = assay: Induction of apoptosis in human A431 cells assessed as early apoptotic cells at 1000 nM after 48 hrs by Annexin V-FITC/PI staining based flow cytometry (reference value: 3.40%); type: functional
HCC827 [17] = assay: Induction of apoptosis in human HCC827 cells assessed as late apoptotic cells at 1000 nM after 48 hrs by Annexin V-FITC/PI staining based flow cytometry (reference value: 1.15%); type: functional
NCI-H1975 [18] = assay: Induction of apoptosis in human NCI-H1975 cells assessed as early apoptotic cells at 1000 nM after 48 hrs by Annexin V-FITC/PI staining based flow cytometry (reference value: 2.07%); type: functional
NCI-H1975 [19] = assay: Induction of apoptosis in human NCI-H1975 cells assessed as late apoptotic cells at 1000 nM after 48 hrs by Annexin V-FITC/PI staining based flow cytometry (reference value: 1.91%); type: functional
A-431 [20] = assay: Induction of apoptosis in human A431 cells assessed as viable cells at 1000 nM after 48 hrs by Annexin V-FITC/PI staining based flow cytometry (reference value: 90.3%); type: functional; conditions: A-431, 48 h, read-out: Activity
A-431 [21] = assay: Induction of apoptosis in human A431 cells assessed as late apoptotic cells at 1000 nM after 48 hrs by Annexin V-FITC/PI staining based flow cytometry (reference value: 2.11%); type: functional
NCI-H3255 [22] = assay: Induction of apoptosis in human H3255 cells assessed as early apoptotic cells at 1000 nM after 48 hrs by Annexin V-FITC/PI staining based flow cytometry (reference value: 3.22%); type: functional
HCC827 [23] = assay: Induction of apoptosis in human HCC827 cells assessed as necrotic cells at 1000 nM after 48 hrs by Annexin V-FITC/PI staining based flow cytometry (reference value: 1.41%); type: functional
NCI-H1975 [24] = assay: Cell cycle arrest in human NCI-H1975 cells assessed as accumulation at G2/M phase at 500 nM after 24 hrs by propidium iodide staining based flow cytometry; type: functional
In short: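 H1975 cells (2×10^5) seeded in 6-well plates overnight, then given fresh growth medium with drug (50–500 nM range; reference drug 500 nM) or 1‰ DMSO control for 24 h; cells collected with medium, washed in cold PBS, fixed in 70% cold ethanol at –20 °C overnight, stained with PI/RNase buffer, analysed by flow cytometry; triplicates, mean ± SEM.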

A-431 [25] = assay: Induction of apoptosis in human A431 cells assessed as necrotic cells at 1000 nM after 48 hrs by Annexin V-FITC/PI staining based flow cytometry (reference value: 4.16%); type: functional

Epidermal growth factor receptor (Homo sapiens, UniProt P00533), sequence (P00533 whole entry, the tested form may be a part): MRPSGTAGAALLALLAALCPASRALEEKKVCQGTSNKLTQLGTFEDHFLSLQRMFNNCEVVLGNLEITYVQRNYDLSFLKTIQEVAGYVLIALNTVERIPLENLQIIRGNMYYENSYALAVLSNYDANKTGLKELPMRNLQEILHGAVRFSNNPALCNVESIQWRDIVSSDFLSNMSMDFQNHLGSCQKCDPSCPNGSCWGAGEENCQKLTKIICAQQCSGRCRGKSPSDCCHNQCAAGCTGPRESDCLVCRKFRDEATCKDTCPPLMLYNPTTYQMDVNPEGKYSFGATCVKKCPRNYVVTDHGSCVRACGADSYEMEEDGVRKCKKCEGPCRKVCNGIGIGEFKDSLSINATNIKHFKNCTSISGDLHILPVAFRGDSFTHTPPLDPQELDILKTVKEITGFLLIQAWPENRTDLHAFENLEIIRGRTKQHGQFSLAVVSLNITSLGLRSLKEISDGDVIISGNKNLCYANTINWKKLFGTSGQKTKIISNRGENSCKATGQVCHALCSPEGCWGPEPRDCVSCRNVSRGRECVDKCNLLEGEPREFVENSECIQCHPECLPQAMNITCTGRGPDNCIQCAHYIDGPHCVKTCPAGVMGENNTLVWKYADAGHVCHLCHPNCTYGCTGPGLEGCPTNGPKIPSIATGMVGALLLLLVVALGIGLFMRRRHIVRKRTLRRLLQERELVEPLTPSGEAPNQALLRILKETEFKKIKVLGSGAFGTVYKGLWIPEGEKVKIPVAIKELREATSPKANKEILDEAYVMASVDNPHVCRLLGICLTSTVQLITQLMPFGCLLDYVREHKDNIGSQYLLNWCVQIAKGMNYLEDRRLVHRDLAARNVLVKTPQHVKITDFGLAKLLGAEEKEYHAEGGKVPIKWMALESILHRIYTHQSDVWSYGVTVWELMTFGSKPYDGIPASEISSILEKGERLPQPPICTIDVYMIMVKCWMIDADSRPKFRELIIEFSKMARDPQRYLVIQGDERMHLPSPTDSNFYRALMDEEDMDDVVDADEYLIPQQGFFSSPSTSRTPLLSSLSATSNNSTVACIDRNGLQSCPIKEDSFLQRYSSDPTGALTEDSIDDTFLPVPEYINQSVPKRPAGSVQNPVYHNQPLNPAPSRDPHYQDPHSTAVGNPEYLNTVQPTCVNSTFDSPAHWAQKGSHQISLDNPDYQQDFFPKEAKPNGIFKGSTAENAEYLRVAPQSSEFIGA
Vascular endothelial growth factor receptor 2 (Homo sapiens), sequence (P35968 whole entry, the tested form may be a part): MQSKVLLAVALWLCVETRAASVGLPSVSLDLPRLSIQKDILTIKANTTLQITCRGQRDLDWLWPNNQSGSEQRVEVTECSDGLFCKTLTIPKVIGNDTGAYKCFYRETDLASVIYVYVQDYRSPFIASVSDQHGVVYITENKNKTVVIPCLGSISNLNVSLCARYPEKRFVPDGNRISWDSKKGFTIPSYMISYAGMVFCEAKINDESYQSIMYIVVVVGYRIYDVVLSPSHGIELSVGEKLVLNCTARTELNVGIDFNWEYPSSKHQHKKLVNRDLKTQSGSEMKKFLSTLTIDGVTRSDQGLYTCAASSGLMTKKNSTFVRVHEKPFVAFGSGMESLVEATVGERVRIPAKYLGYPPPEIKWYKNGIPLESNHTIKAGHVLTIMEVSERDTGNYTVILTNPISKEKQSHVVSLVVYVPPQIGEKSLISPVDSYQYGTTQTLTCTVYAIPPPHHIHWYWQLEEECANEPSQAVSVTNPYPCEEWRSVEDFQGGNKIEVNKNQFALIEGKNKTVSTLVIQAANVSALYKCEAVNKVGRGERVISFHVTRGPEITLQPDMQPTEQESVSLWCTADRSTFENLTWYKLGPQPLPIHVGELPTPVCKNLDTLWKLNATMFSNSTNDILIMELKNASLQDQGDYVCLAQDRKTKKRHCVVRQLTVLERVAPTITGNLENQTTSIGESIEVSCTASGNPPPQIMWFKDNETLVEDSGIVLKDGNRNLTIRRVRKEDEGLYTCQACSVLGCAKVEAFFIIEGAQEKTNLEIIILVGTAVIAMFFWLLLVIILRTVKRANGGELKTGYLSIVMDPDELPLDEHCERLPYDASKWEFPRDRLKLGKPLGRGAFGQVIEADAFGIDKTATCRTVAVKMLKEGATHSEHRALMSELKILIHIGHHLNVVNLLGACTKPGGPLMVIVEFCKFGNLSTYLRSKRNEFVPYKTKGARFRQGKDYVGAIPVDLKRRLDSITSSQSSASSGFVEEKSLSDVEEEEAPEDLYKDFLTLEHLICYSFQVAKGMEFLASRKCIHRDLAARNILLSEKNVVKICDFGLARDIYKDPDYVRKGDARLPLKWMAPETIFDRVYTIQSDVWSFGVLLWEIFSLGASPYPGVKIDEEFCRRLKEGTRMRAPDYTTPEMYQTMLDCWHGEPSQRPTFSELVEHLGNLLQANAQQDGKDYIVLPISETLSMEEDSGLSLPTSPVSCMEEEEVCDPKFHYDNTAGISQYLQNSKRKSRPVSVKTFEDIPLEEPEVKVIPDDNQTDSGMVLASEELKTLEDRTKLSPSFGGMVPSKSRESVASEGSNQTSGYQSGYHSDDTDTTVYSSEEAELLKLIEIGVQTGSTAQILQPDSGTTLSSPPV
Epidermal growth factor receptor (Homo sapiens, UniProt P00533, DEL747/DEL747-750), sequence (P00533 with tags, fused parts or gaps DEL747/DEL747-750 limits assumed): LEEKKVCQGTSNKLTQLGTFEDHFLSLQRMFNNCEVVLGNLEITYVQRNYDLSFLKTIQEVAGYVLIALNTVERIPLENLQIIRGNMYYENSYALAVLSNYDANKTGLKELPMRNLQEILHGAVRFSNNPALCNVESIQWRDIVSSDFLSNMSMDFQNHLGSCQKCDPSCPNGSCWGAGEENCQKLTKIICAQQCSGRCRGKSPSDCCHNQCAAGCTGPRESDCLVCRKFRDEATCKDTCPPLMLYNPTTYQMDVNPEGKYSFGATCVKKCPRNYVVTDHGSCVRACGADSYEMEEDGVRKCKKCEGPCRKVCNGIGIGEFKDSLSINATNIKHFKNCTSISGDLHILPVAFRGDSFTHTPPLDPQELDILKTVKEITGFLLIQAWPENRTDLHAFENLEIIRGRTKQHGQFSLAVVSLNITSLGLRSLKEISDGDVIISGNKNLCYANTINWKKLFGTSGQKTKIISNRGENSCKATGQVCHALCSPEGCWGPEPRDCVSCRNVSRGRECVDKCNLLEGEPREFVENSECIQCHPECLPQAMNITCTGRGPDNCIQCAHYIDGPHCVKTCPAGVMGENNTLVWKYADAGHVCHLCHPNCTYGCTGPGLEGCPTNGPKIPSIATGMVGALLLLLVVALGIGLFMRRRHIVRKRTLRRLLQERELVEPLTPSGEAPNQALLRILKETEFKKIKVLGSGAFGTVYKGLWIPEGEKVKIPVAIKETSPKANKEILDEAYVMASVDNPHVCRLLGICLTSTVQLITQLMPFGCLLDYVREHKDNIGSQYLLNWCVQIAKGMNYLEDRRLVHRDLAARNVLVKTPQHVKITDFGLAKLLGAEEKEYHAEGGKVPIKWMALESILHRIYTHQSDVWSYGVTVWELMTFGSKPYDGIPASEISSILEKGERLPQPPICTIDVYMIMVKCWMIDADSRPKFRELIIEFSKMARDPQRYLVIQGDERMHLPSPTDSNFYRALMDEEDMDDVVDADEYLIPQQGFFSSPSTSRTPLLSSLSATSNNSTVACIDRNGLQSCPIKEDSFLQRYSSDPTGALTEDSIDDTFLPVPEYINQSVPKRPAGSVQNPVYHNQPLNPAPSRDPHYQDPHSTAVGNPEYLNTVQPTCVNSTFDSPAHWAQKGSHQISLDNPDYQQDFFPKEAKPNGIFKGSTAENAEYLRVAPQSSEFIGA

Structure (SMILES) | IC50 [1] | IC50 (NCI-H1975 [2]) | IC50 (A-431 [3]) | IC50 (HCC827 [4]) | IC50 (PC-9) | inhibition [5] | IC50 [6] | IC50 (NCI-H3255 [7]) | IC50 (BEAS-2B) | inhibition [8] | further results
COc1ccc(OC)c(Nc2cc(Nc3ccc(N4CCN(C)CC4)cc3)ncn2)c1 | > 10000 nM | > 30000 nM | > 30000 nM | 24300 nM | > 30000 nM | 4.7% | 288 nM | > 30000 nM | 18100 nM | 28.5% | 
O=C(O)CCC(=O)Nc1cc(Nc2ccc(Cl)cc2)ncn1 | 792 nM | 2730 nM | 1900 nM | 3130 nM | 790 nM | 5.2% | > 10000 nM | 4370 nM | 19000 nM | 15.7% | 
CCOC(=O)CCCC(=O)Nc1cc(Nc2cccc(Cl)c2)ncn1 | > 10000 nM | > 30000 nM | 490 nM | > 30000 nM | > 30000 nM | 0.5% | 27 nM | > 30000 nM | 21100 nM | 16% | 
COc1ccc(OC)c(Nc2cc(Nc3ccc(F)cc3)ncn2)c1 | 208 nM | > 30000 nM | > 30000 nM | 1720 nM | 640 nM | -3.1% | 336 nM | > 30000 nM | 18000 nM | 12.4% | 
COc1cc2ncnc(Nc3cccc(Cl)c3F)c2cc1OC(=O)N1CCN(C)C[C@H]1C [AZD-3759] |  | 24200 nM | 3500 nM | 30 nM | 50 nM |  |  | 90 nM | 18700 nM |  | viability at 1 µM (NCI-H1975 [9]): 82%; viability at 1 µM (NCI-H3255 [10]): 83.7%; viability at 1 µM (HCC827 [11]): 78.4%; Activity (NCI-H3255 [12]): 6.05%; Activity (HCC827 [13]): 6.11%; Activity (NCI-H3255 [14]): 1.71%; Activity (NCI-H1975 [15]): 2.65%; Activity (A-431 [16]): 7.35%; Activity (HCC827 [17]): 12.8%; Activity (NCI-H1975 [18]): 9.95%; Activity (NCI-H1975 [19]): 5.39%; viability at 1 µM (A-431 [20]): 88.6%; Activity (A-431 [21]): 2.88%; Activity (NCI-H3255 [22]): 8.51%; Activity (HCC827 [23]): 2.77%; Activity (NCI-H1975 [24]): inactive; Activity (A-431 [25]): 1.17%
CCOc1ccc(Nc2cc(NC(=O)c3ccccc3)ncn2)cc1 | 754 nM | 7070 nM | 6540 nM | 7000 nM | 2090 nM | -8.8% | > 10000 nM | 9170 nM | 17400 nM | 11.3% | 
COc1cccc(Nc2cc(Nc3cccc(Cl)c3)ncn2)c1 | 974 nM | > 30000 nM | 15200 nM | 4040 nM | 1660 nM | -3.8% | > 10000 nM | > 30000 nM | 17600 nM | 19.2% | 
O=C(O)CCCC(=O)Nc1cc(Nc2ccccc2)ncn1 | 105 nM | 1850 nM | 1190 nM | 2220 nM | 940 nM | -4% | > 10000 nM | 2940 nM | 17900 nM | 4.9% | 
Clc1ccc(Nc2cc(Nc3cccc(Cl)n3)ncn2)cc1 | 229 nM | > 30000 nM | > 30000 nM | > 30000 nM | 1180 nM | -5.7% | 324 nM | > 30000 nM | 18000 nM | 8.5% | 
CCOC(=O)CCC(=O)Nc1cc(Nc2cccc(Br)c2)ncn1 | 933 nM |  |  |  |  | -7.1% | > 10000 nM |  |  | 5.7% | 
O=C(Nc1cc(N2CCOCC2)ncn1)c1ccc(F)cc1 | 63 nM | 1970 nM | 1130 nM | 1960 nM | 870 nM | 8.8% | 131 nM | 1870 nM | 21000 nM | 31% | 
COc1cc(Nc2cc(Nc3ccc(Cl)cc3)ncn2)cc(OC)c1OC | > 10000 nM |  |  |  |  | 1.2% | 901 nM |  |  | 37.1% | 
O=C(Nc1cc(Nc2ccc(Cl)cc2)ncn1)c1ccc(F)cc1 | 1410 nM | 17600 nM | > 30000 nM | > 30000 nM | 820 nM | 16.3% | > 10000 nM | > 30000 nM | 18600 nM | 9.3% | 

— ChEMBL document CHEMBL4265907, “Design, synthesis and pharmacological evaluation of N4,N6-disubstituted pyrimidine-4,6-diamine derivatives as potent EGFR inhibitors in non-small cell lung cancer” (Eur J Med Chem, 2018)
